In brackets after ≈: the same amount, converted by molar mass. Activity calls are given as the source filed them. The calls are words filed in the database; no cut-off is given here.
Experiments:
[1] = target: T1, Bifunctional epoxide hydrolase 2 (Mus musculus, UniProt P34914); experiment: Inhibition of recombinant mouse soluble epoxide hydrolase using CMNPC as substrate preincubated for 5 mins followed by substrate addition and measured at 30 secs interval for 10 mins by fluorescence assay
T1 sequence (P34914 whole entry): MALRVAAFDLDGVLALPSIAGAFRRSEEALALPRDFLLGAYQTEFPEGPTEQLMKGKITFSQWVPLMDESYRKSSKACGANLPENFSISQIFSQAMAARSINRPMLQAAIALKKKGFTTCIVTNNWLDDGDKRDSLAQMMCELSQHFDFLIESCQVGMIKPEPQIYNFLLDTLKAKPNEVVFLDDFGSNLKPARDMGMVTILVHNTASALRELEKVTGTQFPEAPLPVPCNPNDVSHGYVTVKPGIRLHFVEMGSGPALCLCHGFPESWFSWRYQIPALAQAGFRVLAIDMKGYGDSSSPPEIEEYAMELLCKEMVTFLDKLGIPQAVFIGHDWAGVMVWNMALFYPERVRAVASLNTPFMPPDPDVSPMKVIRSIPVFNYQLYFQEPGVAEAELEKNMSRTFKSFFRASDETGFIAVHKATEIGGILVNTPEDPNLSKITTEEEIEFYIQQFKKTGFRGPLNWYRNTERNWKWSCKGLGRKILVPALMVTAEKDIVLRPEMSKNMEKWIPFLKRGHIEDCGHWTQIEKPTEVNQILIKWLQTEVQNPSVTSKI
In short: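 Purified recombinant enzyme was preincubated with inhibitor (0.4–100,000 nM final) for 5 min at 30 °C in 100 mM sodium phosphate, pH 7.4, with 0.1 mg/mL BSA and 1% DMSO. CMNPC was added at 5 μM final. 6-Methoxynaphthaldehyde fluorescence (ex 330/em 465 nm) was read every 30 s for 10 min. IC50 values are averages of three replicates.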

[2] = Cytotoxicity against human PBMC assessed as reduction in cell viability measured after 72 hrs by ATPlite assay; settings: read-out: LC50 (the source's name)
THLE-2 = experiment: Cytotoxicity against human THLE-2 cells assessed as reduction in cell viability measured after 72 hrs by ATPlite assay; type: cell-based; settings: thle-2, 72 h, read-out: LC50 (the source's name)
In short: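 THLE-2 cells were grown in BEGM with 0.7 μg/mL phosphoethanolamine, 0.5 ng/mL EGF and 10% FBS, plated at 10,000 cells/well and left to adhere for 24 h. Cells were exposed to 0–100 μM final (1% DMSO) for 72 h at 37 °C, 5% CO2.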

[3] = Stability in human liver microsomes assessed as parent compound remaining measured after 60 mins in presence of NADPH by LC-MS/MS analysis; type: ADME, Microsome; settings: read-out: Stabilty
In short: (§1)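 Compound is incubated at 37 °C with human, mouse or rat liver microsomes in 50 mM phosphate buffer pH 7.4. […] Samples at 0–60 min are quenched into acetonitrile; percent parent remaining at 60 min is reported. Testosterone is the positive control.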

[4] = Stability in mouse liver microsomes assessed as parent compound remaining measured after 60 mins in presence of NADPH by LC-MS/MS analysis; type: ADME, Microsome; settings: read-out: Stabilty; in short: as §1
[5] = Stability in rat liver microsomes assessed as parent compound remaining measured after 60 mins in presence of NADPH by LC-MS/MS analysis; type: ADME, Microsome; settings: read-out: Stabilty; in short: as §1
[6] = target: T2, Polyunsaturated fatty acid 5-lipoxygenase (Homo sapiens) (UniProt P09917); experiment: Inhibition of recombinant human full-length LOX5 (1 to 674 residues) expressed in insect cells using arachidonic acid as substrate preincubated for 10 mins followed by substrate addition measured after 20 mins by H2DCFDA probe based fluorescence assay; settings: time 30.0 min
T2 sequence (whole entry): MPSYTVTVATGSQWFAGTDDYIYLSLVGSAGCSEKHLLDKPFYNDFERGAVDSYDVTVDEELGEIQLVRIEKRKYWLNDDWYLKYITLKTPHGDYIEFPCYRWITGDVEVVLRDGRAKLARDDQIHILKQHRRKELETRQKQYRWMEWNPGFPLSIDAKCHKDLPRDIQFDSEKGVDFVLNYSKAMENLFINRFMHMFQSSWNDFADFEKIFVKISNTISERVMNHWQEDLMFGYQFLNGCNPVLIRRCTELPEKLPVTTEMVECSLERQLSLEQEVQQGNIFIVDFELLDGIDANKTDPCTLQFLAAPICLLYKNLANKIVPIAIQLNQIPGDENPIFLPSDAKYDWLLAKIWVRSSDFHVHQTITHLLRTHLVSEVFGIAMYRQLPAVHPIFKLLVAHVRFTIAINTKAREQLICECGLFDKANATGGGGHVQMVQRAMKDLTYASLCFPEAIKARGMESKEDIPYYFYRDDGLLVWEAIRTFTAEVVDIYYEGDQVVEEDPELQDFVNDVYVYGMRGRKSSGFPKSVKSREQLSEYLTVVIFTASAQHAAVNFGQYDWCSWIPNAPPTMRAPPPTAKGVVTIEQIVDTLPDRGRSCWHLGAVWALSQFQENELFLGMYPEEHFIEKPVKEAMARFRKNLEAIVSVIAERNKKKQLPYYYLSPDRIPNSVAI

[7] = target: T3, Prostaglandin G/H synthase 2 (Homo sapiens) (UniProt P35354); experiment: Inhibition of recombinant human COX2 using arachidonic acid as substrate measured after 5 mins by fluorescence assay
T3 sequence (whole entry): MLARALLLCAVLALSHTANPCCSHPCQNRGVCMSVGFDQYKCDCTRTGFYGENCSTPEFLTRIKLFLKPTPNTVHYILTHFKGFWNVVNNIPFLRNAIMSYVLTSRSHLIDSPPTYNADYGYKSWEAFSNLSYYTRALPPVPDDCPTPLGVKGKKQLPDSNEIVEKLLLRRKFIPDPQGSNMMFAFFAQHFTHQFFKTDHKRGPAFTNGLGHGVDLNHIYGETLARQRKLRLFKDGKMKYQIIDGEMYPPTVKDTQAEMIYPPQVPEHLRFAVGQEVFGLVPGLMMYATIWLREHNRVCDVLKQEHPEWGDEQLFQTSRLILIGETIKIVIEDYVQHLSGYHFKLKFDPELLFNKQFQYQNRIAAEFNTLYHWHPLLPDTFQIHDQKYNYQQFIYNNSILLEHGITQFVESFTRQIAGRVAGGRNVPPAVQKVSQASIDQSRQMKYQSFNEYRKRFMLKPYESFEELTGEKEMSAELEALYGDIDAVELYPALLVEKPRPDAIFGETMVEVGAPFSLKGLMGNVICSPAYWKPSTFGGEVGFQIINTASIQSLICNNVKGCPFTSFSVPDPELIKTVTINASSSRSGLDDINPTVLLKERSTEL

physchem = settings: 1% DMSO/99% PBS buffer solution
[8] = target: T4, Bifunctional epoxide hydrolase 2 (Homo sapiens, UniProt P34913); experiment: Inhibition of recombinant human soluble epoxide hydrolase using CMNPC as substrate preincubated for 5 mins followed by substrate addition and measured at 30 secs interval for 10 mins by fluorescence assay
T4 sequence (P34913 whole entry): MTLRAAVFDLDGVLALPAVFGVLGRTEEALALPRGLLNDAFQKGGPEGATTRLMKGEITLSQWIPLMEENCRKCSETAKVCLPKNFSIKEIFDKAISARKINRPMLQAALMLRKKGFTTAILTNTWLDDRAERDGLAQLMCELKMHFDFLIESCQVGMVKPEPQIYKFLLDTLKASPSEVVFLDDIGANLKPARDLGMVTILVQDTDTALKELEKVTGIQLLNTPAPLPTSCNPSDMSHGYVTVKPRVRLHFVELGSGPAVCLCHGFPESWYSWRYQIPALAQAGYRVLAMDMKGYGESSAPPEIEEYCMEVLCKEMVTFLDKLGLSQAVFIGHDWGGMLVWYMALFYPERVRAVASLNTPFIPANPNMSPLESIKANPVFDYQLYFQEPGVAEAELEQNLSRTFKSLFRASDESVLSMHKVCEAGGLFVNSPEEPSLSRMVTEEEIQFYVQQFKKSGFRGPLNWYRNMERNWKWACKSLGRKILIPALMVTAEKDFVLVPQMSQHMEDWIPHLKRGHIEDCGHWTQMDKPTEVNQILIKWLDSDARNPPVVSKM

[9] = Apparent permeability across apical to basolateral side in human Caco-2 cells at 10 uM measured after 2 hrs by LC-MS/MS analysis; settings: caco-2, 2 h
[10] = Apparent permeability across basolateral to apical side in human Caco-2 cells at 10 uM measured after 2 hrs by LC-MS/MS analysis; settings: caco-2, 2 h
[11] = Efflux ratio of apparent permeability across basolateral to apical side over apical to basolateral side in human Caco-2 cells at 10 uM measured after 2 hrs by LC-MS/MS analysis

SMILES	IC50 [1] [µM]	IC50 [8] [µM]	also measured
O=C(NC1CCN(C(=O)c2ccccc2F)CC1)NC12CC3CC(CC(C3)O1)C2	0.0759		CC50 [2]: > 20 µM; CC50 (THLE-2): > 100 µM; remaining at 1 h [3]: 30.2%; remaining at 1 h [4]: 39.5%; remaining at 1 h [5]: 19.3%; inhibition [6]: inactive; inhibition [7]: inactive; solubility kinetic at 2 h (physchem): > 100 µM
O=C(NC1CCN(Cc2ccccc2)CC1)NC12CC3CC(CC(C3)O1)C2		1.09	
O=C(NC1CCN(C(=O)C2CCOCC2)CC1)NC12CC3CC(CC(C3)O1)C2	0.512	0.491	
O=C(Nc1ncncn1)NC12CC3CC(CC(C3)O1)C2		1.45	
O=C(Nc1ccon1)NC12CC3CC(CC(C3)O1)C2	3.85	0.911	
CNc1nc(C)nc(N2CCC(NC(=O)NC34CC5CC(CC(C5)O3)C4)CC2)n1	0.365	0.496	
O=C(Nc1ccc(F)c(F)c1F)NC12CC3CC(CC(C3)C1)C2			Papp [9]: 0.67 ×10⁻⁶ cm/s; Papp [10]: 0.46 ×10⁻⁶ cm/s; solubility kinetic at 2 h (physchem): 16 µM (≈ 5.19 µg/mL)
O=C(NC12CC3CC(CC(C3)O1)C2)N[C@H]1CC[C@H](Oc2ccc(C(=O)O)cc2)CC1		0.009	Papp [9]: 0.14 ×10⁻⁶ cm/s; Papp [10]: 7.55 ×10⁻⁶ cm/s; efflux ratio at 2 h, 10 µM [11]: 55.4; solubility kinetic at 2 h (physchem): > 100 µM
O=C(NC1CCN(C(=O)c2cccnc2)CC1)NC12CC3CC(CC(C3)O1)C2	0.291	0.159	
O=C(Nc1nc2ccccc2s1)NC12CC3CC(CC(C3)O1)C2	14.7	0.782	
O=C(Nc1ccc(Cl)c(C(F)(F)F)c1)NC12CC3CC(CC(C3)O1)C2	0.344	0.0197	
O=C(Nc1ccc(F)c(F)c1F)NC12CC3CC(CC(C3)O1)C2	0.553		Papp [9]: 16.8 ×10⁻⁶ cm/s; Papp [10]: 15.1 ×10⁻⁶ cm/s; solubility kinetic at 2 h (physchem): 27 µM (≈ 8.81 µg/mL)
CS(=O)(=O)N1CCC(NC(=O)NC23CC4CC(CC(C4)O2)C3)CC1	0.174	0.247	
CCC(=O)N1CCC(NC(=O)NC23CC4CC(CC(C4)O2)C3)CC1	0.234	0.356	inhibition [6]: inactive; inhibition [7]: inactive
CC(=O)c1ccc(N2CCC(NC(=O)NC34CC5CC(CC(C5)O3)C4)CC2)cc1	0.107		CC50 (THLE-2): > 100 µM; remaining at 1 h [3]: 40%; remaining at 1 h [4]: 73%; remaining at 1 h [5]: 84%; solubility kinetic at 2 h (physchem): 81.5 µM (≈ 32.4 µg/mL)
O=C(NC1CCN(C(=O)C2CC2)CC1)NC12CC3CC(CC(C3)O1)C2	0.13	0.213	
O=C(Nc1cccc(S(F)(F)(F)(F)F)c1)NC12CC3CC(CC(C3)O1)C2	0.723	0.0359	
O=C(Nc1cc(Cl)cc(OC(F)(F)F)c1)NC12CC3CC(CC(C3)O1)C2	1.86	0.0526	
